EphB4 ephrin blk: EphB4-ephrin-B2 interaction antagonism; inhibition, % at 7 µM; EphB4 LBD / TNYL-RAW-Alexa532 peptide, fluorescence polarization; AID 720; actives 0.15% (n = 97,000);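 active means inhibition above the screen-wide mean inhibition plus 3 SD, cut at about 15% in these data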;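 further: 0% = DMSO wells and 100% = excess unlabeled TNYL-RAW peptide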
Rev-RRE block: HIV Rev-RRE protein-RNA interaction inhibition | inhibition, % at 8 µM | Rev peptide-RRE RNA binding, FRET | AID 704 | actives 0.79% (n = 97,000);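 active means inhibition above the screen-wide mean plus 3 SD, cut at about 35% in these data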;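 further: 0% = median DMSO wells and 100% = median Neomycin B control wells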
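System: Cy5-labelled duplex RRE RNA binding fluorescein-labelled HIV Rev peptide; Signal: fluorescein-to-Cy5 FRET, 480 nm excitation; Also added: labelled Rev peptide; Compound: one concentration, 8 µM nominal; Buffer or medium: HEPES pH 7.5 salt buffer with EDTA; Read-out: % inhibition of FRET ratio versus controls; Schedule: 5 min preincubation and 15 min binding, 25 °C.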
PLK1 PBD inh: Plk1 (human) PBD binding inhibition; P53350; Plk1 PBD phosphopeptide binding, fluorescence polarization; inhibition, %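 (tested at about 20 µM)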; actives 0.13% (n = 97,000); AID 693; in the data active means inhibition above about 34%, passing the limit was not always enough
Target sequence (P53350 whole entry, looked up): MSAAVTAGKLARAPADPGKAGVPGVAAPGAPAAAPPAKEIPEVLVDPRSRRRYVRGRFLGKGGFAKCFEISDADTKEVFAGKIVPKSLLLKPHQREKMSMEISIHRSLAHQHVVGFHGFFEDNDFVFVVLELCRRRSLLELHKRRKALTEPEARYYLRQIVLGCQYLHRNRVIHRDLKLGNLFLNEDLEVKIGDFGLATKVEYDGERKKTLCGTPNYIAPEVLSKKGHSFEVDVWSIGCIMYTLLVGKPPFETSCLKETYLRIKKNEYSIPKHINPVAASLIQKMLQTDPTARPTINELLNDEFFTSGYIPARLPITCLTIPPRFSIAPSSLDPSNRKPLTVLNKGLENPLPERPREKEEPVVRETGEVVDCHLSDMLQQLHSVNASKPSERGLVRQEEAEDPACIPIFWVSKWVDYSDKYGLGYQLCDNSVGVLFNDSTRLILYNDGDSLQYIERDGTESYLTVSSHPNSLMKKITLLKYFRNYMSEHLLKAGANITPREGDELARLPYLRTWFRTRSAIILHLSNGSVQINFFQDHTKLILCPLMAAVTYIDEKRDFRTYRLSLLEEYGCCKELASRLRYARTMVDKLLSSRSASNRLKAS
PTPN22 inh 2: blocks human PTPN22 phosphatase activity. Q9Y2R2. recombinant LYP catalytic domain, DiFMUP fluorescence. inhibition, % at 2 µM. actives 0.21% (n = 96,000);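 active means inhibition at 2 µM at or above a set limit, the screen mean plus 3 SD, cut at about 24% in these data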;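 further: 0% = DMSO with enzyme and 100% = enzyme fully blocked by orthovanadate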
PLK1 kinase inh: PLK1 (human) kinase inhibition; P53350; recombinant PLK1 kinase, TR-FRET peptide phosphorylation; inhibition, % at 10 µM; actives 0.53% (n = 97,000);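 active means inhibition of 50% or more in the single-concentration screen; inactive means inhibition below 50%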;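 further: 0% = DMSO max control and 100% = H-89 dihydrochloride min control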
PTPN22 act: activators of human LYP (PTPN22) phosphatase; activation, % at 2 µM; actives 0.11% (n = 96,000); AID 697; recombinant LYP, DiFMUP fluorescence; 0 = plate median, 100 = signal doubled; Q9Y2R2;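 active means activation at 2 µM above a set limit, the mean plus 5 SD, cut at about 37% in these data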
Starred values were filed as active, the others as inactive; . = no result given; [ ] = remark or other dose. Compounds with a hit are over-represented: about 2% of the library has one in this group of screens.

SMILES | EphB4 ephrin blk | Rev-RRE block | PLK1 PBD inh | PTPN22 inh 2 | PLK1 kinase inh | PTPN22 act
CCCc1cc(=O)[nH]c(SCC)n1 | -2 | 4 | -1 | 7 | -4 | -7
c1ccc(-c2nn3c(Cn4cnc5ccccc54)nnc3s2)cc1 | 2 | 2 | -2 | -1 | -12 | 0
Cn1c(=O)c2ncn(CC(=O)Nc3ccc4c5c(cccc35)CC4)c2n(C)c1=O | 8 | 46* | -29 | -5 | -6 | 5
COc1ccc(-c2onc3ccc(Cl)cc23)cc1 | 5 | 6 | -8 | -1 | -12 | 1
Cc1ccc(NC(=O)CSCC(=O)N2c3ccccc3CCc3ccccc32)cc1 | -5 | 1 | 19 | 3 | -12 | 2
CCCOc1cc(N(CC)CC)ccc1/C=C(/C#N)c1nc2ccc(C)cc2[nH]1 | -7 | 133*[fluorescence artefact?] | -206 | 10 | -74 | -7
CCn1c(O)c(/C=N/N=C/c2ccccc2)c2ccc(C3=NNC(=O)CC3)cc21 | 1 | 57* | -30 | 9 | -8 | -9
Cc1cc(OCC(=O)N2CCCC2)cc(C)c1Cl | 0 | -9 | -10 | 0 | -11 | -1
CCOc1cc(NC(=S)NCC2CCCO2)c(OCC)cc1NC(=O)c1cccc(C)c1 (stereo not given) | -3 | -2 | -15 | 1 | -4 | 1
CC(=O)Oc1ccc2ccccc2c1C(NC(=O)Cc1ccccc1)c1ccc(Cl)cc1 (stereo not given) | 2 | 11 | 16 | 3 | -12 | 1
Cc1cc(C)cc(N(CC(=O)NCCSc2ccccn2)S(=O)(=O)c2ccccc2)c1 | -2 | 9 | -12 | 6 | -10 | -2
Cc1ccc(CN=Cc2[nH]c3ccc(Br)c(Cl)c3c2O)cc1 | -1 | 116*[fluorescence artefact?] | -108 | 13 | -16 | -11
CC1=NN(/C(=N\c2nnc(C)s2)Nc2ccc(C(C)(C)C)cc2)[C@H](c2ccc(C)cc2)S1 | -1 | 0 | -2 | -4 | -8 | 2
COc1ccc(-c2[nH]c(-c3cccc(OC)c3)nc2SCC(=O)NCc2ccco2)cc1 | -9 | 6 | -10 | 2 | -15 | -4
CCOC(=O)c1c2ccc(OCC(=O)N/N=C/c3ccc(C)cc3)cc2n2ccccc12 | -1 | 11 | 1 | 24* | -23 | -22
Cc1cc(/C=C2/SC(=S)N(c3cccc(C(F)(F)F)c3)C2=O)c(C)n1-c1cccnc1 | 4 | 44* | -137 | 14 | -42 | -9
Cc1ccc2cc(/C=C3\N=C(c4ccccc4)OC3=O)c(N3CCOCC3)nc2c1 | -1 | 39* | -21 | -2 | -15 | 2
CN=C(Nc1cc(Cl)ccc1Cl)SC1CC(=O)N(c2ccc(C(=O)OC)cc2)C1=O (stereo not given) | -10 | 6 | -9 | 9 | -10 | -4
Cc1[nH]nc2c1C1(CCN(C(=O)c3ccccc3)CC1)C(C#N)=C(N)O2 | -1 | 0 | -4 | 1 | -3 | 2
CC(=O)Oc1ccc2cc(-c3nc4ccccc4n3C)c(=O)oc2c1 | 2 | 9 | -15 | -5 | -15 | 3
S=c1[nH]ncn1/N=C/c1ccccc1 | -5 | -2 | 1 | -12 | -6 | 11
COc1cccc(-c2cn3nc(C)c(C)nc3n2)c1 | 0 | 40* | -19 | -10 | -9 | 9
CCOc1cccc(C2C(C(=O)c3ccc(C)o3)=C(O)C(=O)N2c2nccs2)c1 (stereo not given) | 2 | 74* | 12 | 2 | -5 | -3
CCOC(=O)CSCC(=O)Nc1c(C(=O)C2CC2)oc2ccccc12 | 7 | 5 | 18 | 1 | -9 | -6
Cn1c(=O)oc2cc(S(=O)(=O)Nc3ccc4c(c3)OCCO4)ccc21 | 4 | 38* | -10 | -12 | -26 | 13
SMILES | EphB4 ephrin blk | Rev-RRE block | PLK1 PBD inh | PTPN22 inh 2 | PLK1 kinase inh | PTPN22 act
O=C(CNC(=O)c1ccc(Cl)cc1Cl)NCCCn1ccnc1 | -2 | 5 | 18 | 3 | -5 | -6
Nn1c(Nc2ccccc2)nc2ccccc21 | -5 | 5 | 18 | -10 | -10 | 10
Cn1c(SCC(=O)N2CCN(c3ccccc3)CC2)nnc1-c1c[nH]c2ccccc12 | -1 | 3 | 15 | . | 67* | .
O=C(CSc1nc(-c2ccccc2)c(-c2ccccc2)[nH]1)Nc1nccs1 | 1 | 17 | -14 | 12 | 61* | -8
CCn1c(Cc2cccc3ccccc23)nnc1SCC(=O)Nc1nccs1 | 2 | 1 | -6 | 7 | 65* | -7
COc1cccc(CNC(=O)CCS(=O)(=O)c2cccs2)c1 | 2 | 3 | 1 | 7 | -10 | -5
